Bioassay records from PubChem.
HSF1 activator: HSF-1 activators, primary screen, NIH3T3-HGL cells, MG132 stress, luminescence, single point; NIH3T3-HGL HSF-1 luciferase reporter, 8 h; 100% = twice DMSO control signal; activation, % at 9 µM; 1.7% of 300,000 active; AID 504408, 2011;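 active = mean replicate activation of at least 50% with a set share of replicates each reaching 50%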
T cruzi inh: inhibitors of intracellular T. cruzi growth, primary screen, luminescence, NIH3T3 host cells | T. cruzi beta-gal in NIH3T3, 90 h | AID 1885, 2009 | inhibition, % (no concentration beside the values) | 1.4% of 300,000 active;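 active = mean inhibition across valid replicates above about 55%, limit read from the data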;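 note: signal also drops with host cell toxicity which is not excluded here; higher percent means less beta-gal luminescence so fewer parasites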
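Assay system: NIH/3T3 host cells with β-galactosidase reporter T. cruzi; input: 5,000 host fibroblasts per well; compound: single 50 nL compound addition per well in DMSO; timing: ≥90 h infection period, 3 h prior cell attachment; measured by: GalScreen β-gal luminescence, detergent lysis, 60 min; evaluation: percent inhibition of parasite-derived β-gal signal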
GPR7 antag: GPR7 receptor antagonists, primary screen, cell-based, fluorescence, single concentration; 1.1% of 290,000 active; inhibition, % at 4.4 µM; GPR7-expressing cells, fluorescence antagonist assay; AID 1861, 2009; in the data active = inhibition above about 16%, passing the limit was not always enough;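 note: cells stimulated with the agonist NPW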
Target sequence (P48145 whole entry, looked up): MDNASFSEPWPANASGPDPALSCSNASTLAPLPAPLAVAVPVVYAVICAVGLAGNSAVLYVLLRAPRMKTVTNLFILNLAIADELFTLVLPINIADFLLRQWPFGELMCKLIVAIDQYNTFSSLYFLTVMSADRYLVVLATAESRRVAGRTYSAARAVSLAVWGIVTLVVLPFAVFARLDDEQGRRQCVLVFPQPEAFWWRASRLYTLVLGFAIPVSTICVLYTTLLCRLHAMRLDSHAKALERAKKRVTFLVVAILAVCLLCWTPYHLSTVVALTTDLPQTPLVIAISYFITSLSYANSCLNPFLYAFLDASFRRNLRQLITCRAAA
HSF1 inhib: HSF1 inhibitors in luciferase reporter cells, primary screen, cell-based, NIH3T3, luminescence | AID 2098, 2009 | NIH3T3-HGL HSE-luciferase, MG132-induced, luminescence 8 h; stronger effect = lower value | 0.77% of 300,000 active | activity change, negative = inhibition, % at 7.5 µM (by protocol);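 active = more than half of replicate wells show activity change below -50%, luminescence cut by over half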;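 note: luciferase reports HSF-1 transcriptional activity via heat shock element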
697 NFkB inh: inhibitors of PMA/ionomycin-induced NF-kB reporter, 697 cells, primary screen, B-cell NF-kB inhibitor project, cell-based, luminescence, uHTS; 697 B-cell NF-kB luciferase reporter, 16 h; inhibition, % at 4 µM; 0.33% of 330,000 active; AID 435022, 2010; in the data active = inhibition above about 35%
Jurkat NFkB inh: inhibitors of induced NF-kB luciferase reporter, primary screen, TCR NF-kB activation inhibitor project, cell-based, luminescence, uHTS. AID 435003, 2010. inhibition, % at 4 µM. 0.53% of 330,000 active. Jurkat, PMA/ionomycin-induced NF-kB luciferase reporter; in the data active = inhibition above about 50%
Hits are given with their value. Most compounds without a hit are left out; they make up all but 4.8% or so of the library.

Screening CCOC(=O)c1cc2c(c(CSc3nc4ccccc4c(=O)n3Cc3ccco3)c1)OCOC2 returned HSF1 activator 58, T cruzi inh inactive, GPR7 antag inactive, HSF1 inhib inactive, 697 NFkB inh inactive and Jurkat NFkB inh inactive.
Cc1[nH]c2ccccc2c1C(=O)Cn1c(=O)oc2ccccc21 was read as HSF1 activator 76, T cruzi inh inactive, GPR7 antag inactive, HSF1 inhib inactive, 697 NFkB inh inactive and Jurkat NFkB inh inactive.
For CC(C)CC(=O)Nc1ccc2c(c1)oc1ccccc12 the results were HSF1 activator 61.7, T cruzi inh inactive, GPR7 antag inactive, HSF1 inhib inactive, 697 NFkB inh inactive and Jurkat NFkB inh inactive.
For CCCCCN(C(=O)CCC(=O)OCC(=O)c1ccc(C(C)(C)C)cc1)c1c(N)n(CCCC)c(=O)[nH]c1=O the results were HSF1 activator 75.7, T cruzi inh inactive, HSF1 inhib inactive, 697 NFkB inh inactive and Jurkat NFkB inh inactive.
For Fc1ccc(N/N=C/c2ccc(N3CCOCC3)cc2)c(F)c1 the results were HSF1 activator inactive, T cruzi inh 65, GPR7 antag inactive, HSF1 inhib inactive, 697 NFkB inh inactive and Jurkat NFkB inh inactive.
`CN(CC(=O)Nc1ccc(N2CCOCC2)cc1)CC(=O)Nc1ccc(N2CCOCC2)cc1` gave HSF1 activator inactive, T cruzi inh inactive, GPR7 antag inactive, HSF1 inhib inactive, 697 NFkB inh inactive and Jurkat NFkB inh inactive.
Screening COc1ccc(-n2cc([N+](=O)[O-])c(=O)c3ccc(Cl)cc32)cc1 returned HSF1 activator inactive, T cruzi inh inactive, HSF1 inhib -66.0, 697 NFkB inh inactive and Jurkat NFkB inh inactive.
COC(=O)c1sc(S(=O)(=O)NC(Cc2ccccc2)C(=O)O)c(C(=O)OC)c1C (stereo not given) was read as 697 NFkB inh inactive and Jurkat NFkB inh inactive.
`N/C(=N\c1nc2c(c(=O)[nH]1)CCC2)Nc1ccccc1C(F)(F)F` gave HSF1 activator 56, T cruzi inh inactive, GPR7 antag inactive, HSF1 inhib inactive, 697 NFkB inh inactive and Jurkat NFkB inh inactive.
Screening O=C(N/N=C/c1ccc([N+](=O)[O-])o1)c1cc2c(ccc3ccccc32)o1 returned GPR7 antag inactive.
`N/C(Cc1cccc2ccccc12)=N\OC(=O)c1ccccc1F` gave HSF1 activator inactive, T cruzi inh inactive, GPR7 antag inactive, HSF1 inhib inactive, 697 NFkB inh inactive and Jurkat NFkB inh inactive.
Cc1ccccc1-c1ccc(=O)n(CC(=O)Nc2ccc(C(=O)N3CCCC3)cc2)n1 was read as HSF1 activator inactive, T cruzi inh inactive, GPR7 antag inactive, HSF1 inhib inactive, 697 NFkB inh inactive and Jurkat NFkB inh inactive.
Screening COCc1cc(=O)[nH]c(Nc2nc3ccc(C)cc3o2)n1 returned HSF1 activator 210, T cruzi inh 59, GPR7 antag inactive, HSF1 inhib inactive, 697 NFkB inh inactive and Jurkat NFkB inh inactive.
`Cc1ccc(C)c(N2CN(Cc3cccnc3)CNC2=S)c1` gave HSF1 activator inactive, T cruzi inh 61, GPR7 antag inactive, HSF1 inhib inactive, 697 NFkB inh inactive and Jurkat NFkB inh inactive.
For O=C(Cn1nc(-c2ccccc2)ccc1=O)Nc1ccc(N2CCN(C(=O)c3ccccc3)CC2)cc1 the results were HSF1 activator inactive, T cruzi inh inactive, GPR7 antag 20, HSF1 inhib inactive, 697 NFkB inh inactive and Jurkat NFkB inh inactive.
CCC(=O)Nc1nc2ccc([N+](=O)[O-])cc2s1 was read as HSF1 activator inactive, T cruzi inh 63, GPR7 antag inactive, HSF1 inhib inactive, 697 NFkB inh inactive and Jurkat NFkB inh inactive.
`Clc1cccc(CSc2nnc(-c3ccccn3)n2Cc2ccco2)c1` gave HSF1 activator inactive, T cruzi inh inactive, GPR7 antag 21, HSF1 inhib inactive, 697 NFkB inh inactive and Jurkat NFkB inh inactive.
`O=c1c2ccccc2nnn1COc1cccc2ccccc12` gave HSF1 activator inactive, T cruzi inh inactive, GPR7 antag inactive, HSF1 inhib inactive, 697 NFkB inh inactive and Jurkat NFkB inh inactive.
`CCS(=O)(=O)N1Cc2ccccc2CC1C(=O)Nc1ccc(F)c(F)c1` (stereo not given) gave HSF1 activator 60, T cruzi inh inactive, GPR7 antag inactive, HSF1 inhib inactive, 697 NFkB inh inactive and Jurkat NFkB inh inactive.
COc1cc(C2NC(=O)NC(C)=C2C(=O)OCC2CCCO2)ccc1O (stereo not given) was read as HSF1 activator inactive, T cruzi inh inactive, GPR7 antag inactive, HSF1 inhib -87, 697 NFkB inh inactive and Jurkat NFkB inh inactive.
CC(=O)c1cccc(NC(=O)c2ccc(NS(C)(=O)=O)cc2)c1 was read as HSF1 activator inactive, T cruzi inh inactive, GPR7 antag inactive, HSF1 inhib inactive, 697 NFkB inh inactive and Jurkat NFkB inh inactive.
Screening COc1cccc(C(=O)NC2CCN(C(=O)N3c4ccccc4Sc4ccccc43)CC2)c1 returned HSF1 activator inactive, T cruzi inh 70, GPR7 antag inactive, HSF1 inhib inactive, 697 NFkB inh inactive and Jurkat NFkB inh inactive.
For Cc1nc2ccc(NC(=O)c3cccs3)cc2s1 the results were HSF1 activator inactive, T cruzi inh inactive, GPR7 antag inactive, HSF1 inhib inactive, 697 NFkB inh inactive and Jurkat NFkB inh inactive.
Screening O=S(=O)(c1ccc(Cl)cc1)N1CCN(Cc2ccc(O)c3ncccc23)CC1 returned HSF1 activator inactive, T cruzi inh 54.6, GPR7 antag inactive, HSF1 inhib inactive, 697 NFkB inh inactive and Jurkat NFkB inh inactive.
For COc1cc(CNc2ccc3[nH]c(=O)[nH]c3c2)ccc1OCc1ccc(F)cc1 the results were HSF1 activator inactive, T cruzi inh inactive, GPR7 antag inactive, HSF1 inhib inactive, 697 NFkB inh inactive and Jurkat NFkB inh inactive.
`COc1ccc2c(c1)sc(=NC(=O)CS(=O)(=O)c1ccc(F)cc1)n2C` gave HSF1 activator inactive, T cruzi inh 63, HSF1 inhib inactive, 697 NFkB inh inactive and Jurkat NFkB inh inactive.
For CN(NC1OC(=O)c2ccccc21)c1ncc(Cl)cc1C(F)(F)F (stereo not given) the results were HSF1 activator 66, T cruzi inh inactive, GPR7 antag inactive, HSF1 inhib inactive, 697 NFkB inh inactive and Jurkat NFkB inh inactive.
